Assays:
Format in all cases: functional
[1] = Cytotoxicity against human CNS cancer cells after 48 hrs by coulter counting; settings: Cancer cell lines
In short: (§1)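 NCI 60-cell-line panel covering nine tumour subpanels, tested over a 5-log dose range. Compounds were dissolved in DMSO and diluted in phosphate-buffered saline to a final DMSO below 1%. Wells held 6 × 10⁴ cells/ml and were run in duplicate. Controls contained PBS and DMSO at matching dilutions. Incubation was at 37 °C in humidified 5% CO₂. GI₅₀, TGI and LC₅₀ were reported.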

[2] = Cytotoxicity against human melanoma cells after 48 hrs by coulter counting; settings: Melanoma cell; in short: as §1
[3] = Cytotoxicity against human renal cancer cells after 48 hrs by coulter counting; settings: Cancer cell lines; in short: as §1
[4] = Cytotoxicity against human ovarian cancer cells after 48 hrs by coulter counting; settings: Cancer cell lines; in short: as §1
[5] = Cytotoxicity against human prostate cancer cells after 48 hrs by coulter counting; settings: Cancer cell lines; in short: as §1
[6] = Cytotoxicity against human breast cancer cells after 48 hrs by coulter counting; settings: Cancer cell lines; in short: as §1
NSCLC = assay: Cytotoxicity against human NSCLC cells after 48 hrs by coulter counting; in short: as §1
[7] = Cytotoxicity against human leukemia cells after 48 hrs by coulter counting; settings: Leukemia cell; in short: as §1
[8] = Cytotoxicity against human colon cancer cells after 48 hrs by coulter counting; settings: Cancer cell lines; in short: as §1
UACC-257 = assay: Growth inhibition of human UACC257 cells at 10 uM after 48 hrs by coulter counting; settings: UACC-257, 48 h, read-out: GI
In short: (§2)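 Single-dose screen in the NCI 60 human tumor cell line panel (nine subpanels). Compounds dissolved in DMSO and diluted in phosphate buffered saline, keeping final DMSO below 1%. Added in duplicate wells to cells at 6 × 10⁴ cells/ml. Controls held PBS and DMSO at matching dilutions. Incubated at 37 °C, humidified, 5% CO₂. Reported as percent growth of treated cells.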

UACC-62 = assay: Growth inhibition of human UACC62 cells at 10 uM after 48 hrs by coulter counting; settings: UACC-62, 48 h, read-out: GI; in short: as §2
CCRF-CEM = assay: Growth inhibition of human CCRF-CEM cells at 10 uM after 48 hrs by coulter counting; settings: read-out: GI
In short: (§3)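 Single-dose primary screen across the full NCI 60-cell-line panel. Stocks were made in DMSO and diluted in PBS to a final DMSO below 1%. Cultures at 6 × 10⁴ cells/ml were run in duplicate wells alongside PBS/DMSO vehicle controls at 37 °C in humidified 5% CO₂. Data were expressed as percent growth of treated cells.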

HL-60(TB) = assay: Growth inhibition of human HL-60(TB) cells at 10 uM after 48 hrs by coulter counting; settings: HL-60, 48 h, read-out: GI
In short: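 Test compound was dissolved in DMSO and diluted in phosphate-buffered saline to a final DMSO level below 1%. Dilutions were plated in duplicate with cell culture at 6 × 10⁴ cells/ml. Vehicle controls held PBS and DMSO at matching dilutions. Incubation was at 37 °C, humidified, under 5% CO₂. Data were reported as percent growth of treated cells.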

K562 = assay: Growth inhibition of human K562 cells at 10 uM after 48 hrs by coulter counting; settings: K562, 48 h, read-out: GI; in short: as §3
MOLT-4 = assay: Growth inhibition of human MOLT4 cells at 10 uM after 48 hrs by coulter counting; settings: MOLT-4, 48 h, read-out: GI; in short: as §3
RPMI-8226 = assay: Growth inhibition of human RPMI8226 cells at 10 uM after 48 hrs by coulter counting; settings: RPMI-8226, 48 h, read-out: GI; in short: as §3
A549 = assay: Growth inhibition of human A549 cells at 10 uM after 48 hrs by coulter counting; settings: A549, 48 h, read-out: GI; in short: as §3
EKVX = assay: Growth inhibition of human EKVX cells at 10 uM after 48 hrs by coulter counting; settings: read-out: GI; in short: as §3
HOP-62 = assay: Growth inhibition of human HOP62 cells at 10 uM after 48 hrs by coulter counting; settings: HOP-62, 48 h, read-out: GI; in short: as §3
NCI-H226 = assay: Growth inhibition of human NCI-H226 cells at 10 uM after 48 hrs by coulter counting; settings: NCI-H226, 48 h, read-out: GI; in short: as §3
NCI-H23 = assay: Growth inhibition of human NCI-H23 cells at 10 uM after 48 hrs by coulter counting; settings: NCI-H23, 48 h, read-out: GI; in short: as §3
[9] = Growth inhibition of human NCI-322M cells at 10 uM after 48 hrs by coulter counting; settings: read-out: GI; in short: as §3
NCI-H460 = assay: Growth inhibition of human NCI-H460 cells at 10 uM after 48 hrs by coulter counting; settings: NCI-H460, 48 h, read-out: GI; in short: as §3
NCI-H522 = assay: Growth inhibition of human NCI-H522 cells at 10 uM after 48 hrs by coulter counting; settings: NCI-H522, 48 h, read-out: GI; in short: as §3
HCT-116 = assay: Growth inhibition of human HCT116 cells at 10 uM after 48 hrs by coulter counting; settings: HCT-116, 48 h, read-out: GI; in short: as §3
HCC 2998 = assay: Growth inhibition of human HCC2998 cells at 10 uM after 48 hrs by coulter counting; settings: HCC 2998, 48 h, read-out: GI; in short: as §3
HT-29 = assay: Growth inhibition of human HT-29 cells at 10 uM after 48 hrs by coulter counting; settings: HT-29, 48 h, read-out: GI; in short: as §3
KM12 = assay: Growth inhibition of human KM12 cells at 10 uM after 48 hrs by coulter counting; settings: KM12, 48 h, read-out: GI; in short: as §3
SF-268 = assay: Growth inhibition of human SF268 cells at 10 uM after 48 hrs by coulter counting; settings: SF-268, 48 h, read-out: GI; in short: as §3
SF-295 = assay: Growth inhibition of human SF295 cells at 10 uM after 48 hrs by coulter counting; settings: SF-295, 48 h, read-out: GI; in short: as §3
SNB-19 = assay: Growth inhibition of human SNB19 cells at 10 uM after 48 hrs by coulter counting; settings: SNB-19, 48 h, read-out: GI; in short: as §3
SNB-75 = assay: Growth inhibition of human SNB75 cells at 10 uM after 48 hrs by coulter counting; settings: SNB-75, 48 h, read-out: GI; in short: as §3
U-251 = assay: Growth inhibition of human U251 cells at 10 uM after 48 hrs by coulter counting; settings: U-251, 48 h, read-out: GI; in short: as §2
LOX IMVI = assay: Growth inhibition of human LOXIMVI cells at 10 uM after 48 hrs by coulter counting; settings: read-out: GI; in short: as §3
M14 = assay: Growth inhibition of human M14 cells at 10 uM after 48 hrs by coulter counting; settings: M14, 48 h, read-out: GI; in short: as §3
MDA-MB-435 = assay: Growth inhibition of human MDA-MB-435 cells at 10 uM after 48 hrs by coulter counting; settings: MDA-MB-435, 48 h, read-out: GI; in short: as §3
SK-MEL-2 = assay: Growth inhibition of human SK-MEL-2 cells at 10 uM after 48 hrs by coulter counting; settings: SK-MEL-2, 48 h, read-out: GI; in short: as §3
SK-MEL-28 = assay: Growth inhibition of human SK-MEL-28 cells at 10 uM after 48 hrs by coulter counting; settings: SK-MEL-28, 48 h, read-out: GI; in short: as §3
SK-MEL-5 = assay: Growth inhibition of human SK-MEL-5 cells at 10 uM after 48 hrs by coulter counting; settings: SK-MEL-5, 48 h, read-out: GI; in short: as §3
IGROV-1 = assay: Growth inhibition of human IGROV1 cells at 10 uM after 48 hrs by coulter counting; settings: IGROV-1, 48 h, read-out: GI; in short: as §3
OVCAR-4 = assay: Growth inhibition of human OVCAR4 cells at 10 uM after 48 hrs by coulter counting; settings: OVCAR-4, 48 h, read-out: GI; in short: as §3
NCI/ADR-RES = assay: Growth inhibition of human NCI/ADR-RES cells at 10 uM after 48 hrs by coulter counting; settings: read-out: GI; in short: as §3
A498 = assay: Growth inhibition of human A498 cells at 10 uM after 48 hrs by coulter counting; settings: A498, 48 h, read-out: GI; in short: as §3
ACHN = assay: Growth inhibition of human ACHN cells at 10 uM after 48 hrs by coulter counting; settings: read-out: GI; in short: as §3
CAKI-1 = assay: Growth inhibition of human Caki1 cells at 10 uM after 48 hrs by coulter counting; settings: CAKI-1, 48 h, read-out: GI; in short: as §3
UO-31 = assay: Growth inhibition of human UO31 cells at 10 uM after 48 hrs by coulter counting; settings: UO-31, 48 h, read-out: GI; in short: as §2
DU-145 = assay: Growth inhibition of human DU145 cells at 10 uM after 48 hrs by coulter counting; settings: DU-145, 48 h, read-out: GI; in short: as §3
MCF7 = assay: Growth inhibition of human MCF7 cells at 10 uM after 48 hrs by coulter counting; settings: MCF7, 48 h, read-out: GI; in short: as §3
BT-549 = assay: Growth inhibition of human BT549 cells at 10 uM after 48 hrs by coulter counting; settings: BT-549, 48 h, read-out: GI; in short: as §3
T47D = assay: Growth inhibition of human T47D cells at 10 uM after 48 hrs by coulter counting; settings: read-out: GI; in short: as §2
[10] = read-out: LC50 (the source's name)

## O=c1[nH]cc(F)c(=O)[nH]1 [FLUOROURACIL]
[1]
  TGI: > 100 µM
[2]
  GI50: 70.6 µM
  TGI: > 100 µM
[2]; [10]
  CC50: > 100 µM
[3]
  GI50: 45.6 µM
  TGI: > 100 µM
[4]
  GI50: 61.4 µM
  TGI: > 100 µM
[4]; [10]
  CC50: > 100 µM
[5]
  GI50: 22.7 µM
  TGI: > 100 µM
[6]
  GI50: 76.4 µM
  TGI: > 100 µM
[6]; [10]
  CC50: > 100 µM
NSCLC
  GI50: > 100 µM
  TGI: > 100 µM
NSCLC; [10]
  CC50: > 100 µM
[7]
  TGI: > 100 µM
[7]; [10]
  CC50: > 100 µM
[8]
  GI50: 8.4 µM
  TGI: > 100 µM

## CC1=CSC2=NC3=C(CCC/C3=C\c3cccs3)C(c3cccs3)N12 (configuration not stated)
UACC-257
  inhibition of growth at 10 µM: > 10%
UACC-62
  inhibition of growth at 10 µM: > 10%
CCRF-CEM
  inhibition of growth at 10 µM: > 10%
HL-60(TB)
  inhibition of growth at 10 µM: 11.4%
K562
  inhibition of growth at 10 µM: > 10%
MOLT-4
  inhibition of growth at 10 µM: > 10%
RPMI-8226
  inhibition of growth at 10 µM: > 10%
A549
  inhibition of growth at 10 µM: > 10%
EKVX
  inhibition of growth at 10 µM: > 10%
HOP-62
  inhibition of growth at 10 µM: 11.3%
NCI-H226
  inhibition of growth at 10 µM: > 10%
NCI-H23
  inhibition of growth at 10 µM: > 10%
[9]
  inhibition of growth at 10 µM: > 10%
NCI-H460
  inhibition of growth at 10 µM: > 10%
NCI-H522
  inhibition of growth at 10 µM: > 10%
HCT-116
  inhibition of growth at 10 µM: > 10%
HCC 2998
  inhibition of growth at 10 µM: > 10%
HT-29
  inhibition of growth at 10 µM: > 10%
KM12
  inhibition of growth at 10 µM: > 10%
SF-268
  inhibition of growth at 10 µM: > 10%
SF-295
  inhibition of growth at 10 µM: > 10%
SNB-19
  inhibition of growth at 10 µM: > 10%
SNB-75
  inhibition of growth at 10 µM: 16.6%
U-251
  inhibition of growth at 10 µM: > 10%
LOX IMVI
  inhibition of growth at 10 µM: > 10%
M14
  inhibition of growth at 10 µM: > 10%
MDA-MB-435
  inhibition of growth at 10 µM: > 10%
SK-MEL-2
  inhibition of growth at 10 µM: > 10%
SK-MEL-28
  inhibition of growth at 10 µM: > 10%
SK-MEL-5
  inhibition of growth at 10 µM: > 10%
IGROV-1
  inhibition of growth at 10 µM: > 10%
OVCAR-4
  inhibition of growth at 10 µM: > 10%
NCI/ADR-RES
  inhibition of growth at 10 µM: > 10%
A498
  inhibition of growth at 10 µM: 14.3%
ACHN
  inhibition of growth at 10 µM: > 10%
CAKI-1
  inhibition of growth at 10 µM: > 10%
UO-31
  inhibition of growth at 10 µM: 24.5%
DU-145
  inhibition of growth at 10 µM: > 10%
MCF7
  inhibition of growth at 10 µM: > 10%
BT-549
  inhibition of growth at 10 µM: > 10%
T47D
  inhibition of growth at 10 µM: > 10%

— ChEMBL document CHEMBL1926614, “Substituted thiazoles V. synthesis and antitumor activity of novel thiazolo[2,3-b]quinazoline and pyrido[4,3-d]thiazolo[3,2-a]pyrimidine analogues” (2012)
